Measurements published in ChEMBL document CHEMBL5149984, “Discovery of HN37 as a Potent and Chemically Stable Antiepileptic Drug Candidate” (J Med Chem, 2021).

How the values were obtained:
Mus musculus = experiment: Anticonvulsant activity in MES induced Kunming mouse model of seizure at 60 mg/kg, po; format: functional
How it was run: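 MES test in male KM mice. Compounds freshly suspended in 0.5% CMC-Na and given by gavage at 20 mL/kg; 160 V stimulus through ear clips. Protection scored as absence of hindlimb tonic extension; time course at 0.25, 0.5, 1 and 2 h, otherwise tested at 1 h. ED50 from dose−response by nonlinear regression; Fisher's exact test versus vehicle.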

[1] = Neurotoxicity in po dosed Kunming mouse assessed as motor impairment after 1 hr by rotarod test; format: toxicity, organism-based; conditions: in vivo
How it was run: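 Male KM mice dosed intragastrically with compound freshly suspended in 0.5% CMC-Na. Rotarod performance scored 1 h after dosing as the fraction of animals showing motor impairment. Fisher's exact test versus vehicle; TD50 from nonlinear dose−response fit.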

[2] = biological target: Potassium voltage-gated channel subfamily KQT member 2 (Rattus norvegicus) (UniProt O88943); experiment: Agonist activity at rat KCNQ2 channel expressed in CHO cells assessed as shift of half voltage of maximal activation at 0.1 uM by patch clamp method; format: cell-based; conditions: filed as agonist
How it was run: (§1)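 Whole-cell patch clamp at room temperature on CHO cells (DMEM/F12, 10% FBS) transiently co-transfected with EGFP and hKCNQ1, rKCNQ2, rKCNQ3 A278T, hKCNQ4 or hKCNQ5; KCNQ2/3 at 1:1 cDNA ratio. Pipette solution 145 mM KCl, 5 mM MgATP, pH 7.3; bath 140 mM NaCl, 5 mM KCl, pH 7.4, under perfusion. V1/2 from Boltzmann fits; I/I0 is current amplitude with versus without compound; n = 4−6.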

[3] = Ratio of drug concentration in Kunming mouse brain to plasma by rotarod test
Cytochrome P450 1A2 = Cytochrome P450 1A2 (Homo sapiens, UniProt P05177); experiment: Time dependent inhibition of human liver microsome CYP1A2 preincubated for 0.5 hrs in presence of NADPH followed by substrate addition by LC-MS/MS method; format: ADME, microsomes
How it was run: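 Human liver microsomes preincubated 0.5 h with 0.10–50 μM test compound, with or without NADPH, then CYP-specific probe substrate added and incubation continued. Metabolite measured by LC-MS/MS; % activity remaining relative to no-compound control; IC50 fitted by Probit model. For CYP3A4, midazolam 1′-hydroxylation and testosterone 6β-hydroxylation were read separately.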

[4] = Ratio of TD50 for Kunming mouse to ED50 for anticonvulsant activity in Kunming mouse; format: toxicity; conditions: read-out: Ratio TD50/ED50
How it was run: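 KM mice given compound orally as a fresh 0.5% CMC-Na suspension (20 mL/kg), tested 1 h later. ED50 from the MES test (protection from hindlimb tonic extension; ear-clip stimulus 160 V). TD50 from the rotarod test as motor impairment. Both from dose–response nonlinear regression with 95% CI.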

[5] = Tmax in Kunming mouse plasma at 5 mg/kg, po measured upto 24 hrs by LC-MS/MS method; format: ADME, organism-based
How it was run: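 Male KM mice (18–24 g), fasted 12 h before and 2 h after dosing, n = 3 per time point. Oral dose in 5% DMSO/5% Tween 80/90% saline; i.v. dose is that formulation diluted in saline with 1% Tween 80. Blood sampled 0.25–24 h after oral dosing, 0.083–24 h after i.v.; whole brain taken after oral dosing. Acetonitrile extraction with internal standard, LC-MS/MS.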

[6] = Half life in Sprague-Dawley rat at 6 mg/kg, po measured upto 24 hrs by LC-MS/MS method; format: ADME, organism-based; conditions: in vivo
How it was run: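 Male SD rats (180−220 g) given single oral doses of 2, 6 and 20 mg/kg; handled as in the mouse PK study (fasted 12 h before and 2 h after dosing, 5% DMSO/5% Tween 80/90% saline formulation). In a separate 6 mg/kg p.o. set, blood and brain were sampled together. Plasma and brain levels by LC−MS/MS.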

Brain = experiment: Anticonvulsant activity in MES induced Kunming mouse model of seizure assessed as EC50 in brain; format: functional, tissue-based
[7] = AUC(0 to t) in Kunming mouse brain at 5 mg/kg, po measured upto 24 hrs by LC-MS/MS method; format: ADME, organism-based; parameters: dose 5 mg/kg, time < 24 hrs, route po
How it was run: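 KM male mice (18−24 g), fasted 12 h before and 2 h after dosing. HN37 given orally at 5 mg/kg in 5% DMSO/5% Tween 80/90% saline, or iv at 2 mg/kg after dilution in saline with 1% Tween 80; n = 3 per time point. Blood sampled 0.25–24 h (from 0.083 h after iv); whole brain taken after oral dosing. Plasma and brain extracted with acetonitrile, quantified by LC−MS/MS; AUC0−t by trapezoidal method.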

[8] = biological target: Potassium voltage-gated channel subfamily KQT member 2 (Rattus norvegicus) (UniProt O88943); experiment: Agonist activity at rat KCNQ2 channel expressed in CHO cells assessed as amplitude change of outward current at 0.1 uM by patch clamp method; format: cell-based; conditions: filed as agonist; how it was run: as §1
[9] = Cmax in Sprague-Dawley rat at 20 mg/kg, po measured upto 24 hrs by LC-MS/MS method; format: ADME, organism-based; parameters: time < 24 hrs, dose 20 mg/kg, route po; conditions: in vivo
How it was run: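 Male SD rats (180−220 g) dosed orally at 2, 6 or 20 mg/kg in escalating fashion, handled as in the mouse study: 12 h fast, acetonitrile extraction of plasma, LC−MS/MS quantification. AUC0−t by trapezoidal method to the last measurable concentration.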

Rattus norvegicus = organism: Rattus norvegicus; experiment: Potency index, ratio of retigabine ED50 to test compound ED50 for anticonvulsant activity in MES induced rat model of seizure after 1 hr; format: functional
[10] = Tmax in Sprague-Dawley rat blood at 6 mg/kg, po measured upto 24 hrs by LC-MS/MS method; format: ADME, organism-based
How it was run: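 Male SD rats (180–220 g) dosed orally at 2, 6 and 20 mg/kg, handled like the mice: fasting, 5% DMSO/5% Tween 80/saline vehicle, acetonitrile extraction, LC-MS/MS of plasma. In a separate set at 6 mg/kg p.o., blood and brain were sampled together.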

CYP3A4 = CYP3A4 (Homo sapiens, UniProt P08684); experiment: Inhibition of human liver microsome CYP3A4 at 0.10 to 50 uM preincubated with NADPH for 0.5 hrs followed by substrate addition by LC-MS/MS method relative to control; format: ADME; conditions: liver microsomes, dose 0.1-50 µM
How it was run: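 Human liver microsomes preincubated 0.5 h with 0.10−50 μM compound, with or without NADPH, then CYP-specific probe substrates added (CYP3A4 with midazolam 1′-hydroxylation and with testosterone 6β-hydroxylation). Metabolites quantified by LC−MS/MS; % activity remaining computed against no-compound control. IC50 fitted by Probit model; ratio = IC50(−NADPH)/IC50(+NADPH).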

CYP2D6 = CYP2D6 (Homo sapiens, UniProt P10635); experiment: Ratio of IC50 for human liver microsome CYP2D6 in absence of NADPH to IC50 for human liver microsome CYP2D6 in presence of NADPH; conditions: liver microsomes, read-out: Ratio IC50
[11] = Ratio of TC50 for Kunming mouse to EC50 for anticonvulsant activity in Kunming mouse; format: toxicity
How it was run: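 Male KM mice dosed orally in 0.5% CMC-Na and killed straight after the 1 h MES or rotarod test. Brain and plasma levels measured by LC−MS/MS. EC50 and TC50 fitted by nonlinear regression of protection or motor impairment against mean brain concentration; ratio = TC50,brain/EC50,brain.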

[12] = Metabolic stability in mouse liver microsomes assessed as half life; format: ADME, Microsome

Sequence of Potassium voltage-gated channel subfamily KQT member 2 (Rattus norvegicus) (O88943 whole entry, the tested form may be a part): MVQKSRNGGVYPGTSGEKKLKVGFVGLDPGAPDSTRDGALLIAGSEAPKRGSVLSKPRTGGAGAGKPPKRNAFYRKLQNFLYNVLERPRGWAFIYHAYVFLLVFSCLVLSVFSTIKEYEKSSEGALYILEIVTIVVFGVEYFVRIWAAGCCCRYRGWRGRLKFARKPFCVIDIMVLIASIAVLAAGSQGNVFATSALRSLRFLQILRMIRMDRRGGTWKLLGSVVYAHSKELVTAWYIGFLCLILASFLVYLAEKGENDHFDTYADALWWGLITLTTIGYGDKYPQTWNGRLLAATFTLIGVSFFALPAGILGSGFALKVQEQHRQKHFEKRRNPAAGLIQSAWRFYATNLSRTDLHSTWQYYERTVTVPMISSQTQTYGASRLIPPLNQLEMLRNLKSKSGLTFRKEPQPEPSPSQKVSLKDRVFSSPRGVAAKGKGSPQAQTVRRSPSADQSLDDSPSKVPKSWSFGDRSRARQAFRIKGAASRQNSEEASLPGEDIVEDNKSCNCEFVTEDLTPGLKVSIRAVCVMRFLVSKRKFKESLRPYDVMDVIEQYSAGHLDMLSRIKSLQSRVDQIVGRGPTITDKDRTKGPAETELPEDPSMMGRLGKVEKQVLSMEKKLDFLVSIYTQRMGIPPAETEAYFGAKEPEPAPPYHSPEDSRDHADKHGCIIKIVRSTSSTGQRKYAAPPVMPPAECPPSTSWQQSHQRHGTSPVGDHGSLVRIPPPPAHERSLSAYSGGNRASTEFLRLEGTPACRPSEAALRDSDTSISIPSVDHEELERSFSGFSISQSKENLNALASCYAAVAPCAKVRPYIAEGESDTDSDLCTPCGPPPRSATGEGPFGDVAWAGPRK
Sequence of CYP2D6 (P10635 whole entry): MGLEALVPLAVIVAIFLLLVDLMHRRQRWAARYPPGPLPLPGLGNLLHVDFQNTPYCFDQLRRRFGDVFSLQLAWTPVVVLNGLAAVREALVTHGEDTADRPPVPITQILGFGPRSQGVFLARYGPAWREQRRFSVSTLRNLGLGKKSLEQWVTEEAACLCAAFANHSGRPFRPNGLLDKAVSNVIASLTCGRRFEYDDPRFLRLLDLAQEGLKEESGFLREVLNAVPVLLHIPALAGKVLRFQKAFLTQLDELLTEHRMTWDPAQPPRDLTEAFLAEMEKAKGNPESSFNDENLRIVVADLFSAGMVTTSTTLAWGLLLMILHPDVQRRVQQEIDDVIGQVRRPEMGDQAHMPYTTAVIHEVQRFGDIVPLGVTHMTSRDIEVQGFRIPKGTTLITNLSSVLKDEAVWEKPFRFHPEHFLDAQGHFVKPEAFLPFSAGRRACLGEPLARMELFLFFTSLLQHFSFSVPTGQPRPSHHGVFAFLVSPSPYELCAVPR
Sequence of CYP3A4 (P08684 whole entry): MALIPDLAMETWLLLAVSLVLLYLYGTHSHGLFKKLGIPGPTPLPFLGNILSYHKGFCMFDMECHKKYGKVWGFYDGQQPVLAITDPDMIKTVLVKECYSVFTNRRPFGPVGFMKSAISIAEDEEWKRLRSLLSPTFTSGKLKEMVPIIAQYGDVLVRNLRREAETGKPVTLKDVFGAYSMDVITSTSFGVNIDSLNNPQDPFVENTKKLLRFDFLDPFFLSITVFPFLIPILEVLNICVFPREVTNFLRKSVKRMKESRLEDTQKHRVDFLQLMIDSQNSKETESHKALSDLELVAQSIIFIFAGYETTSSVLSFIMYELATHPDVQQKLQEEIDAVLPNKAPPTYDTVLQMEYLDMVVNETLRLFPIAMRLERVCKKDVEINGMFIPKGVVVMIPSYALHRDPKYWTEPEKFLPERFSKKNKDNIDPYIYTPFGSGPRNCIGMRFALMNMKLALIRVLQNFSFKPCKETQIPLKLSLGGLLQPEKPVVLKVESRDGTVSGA
Sequence of Cytochrome P450 1A2 (P05177 whole entry): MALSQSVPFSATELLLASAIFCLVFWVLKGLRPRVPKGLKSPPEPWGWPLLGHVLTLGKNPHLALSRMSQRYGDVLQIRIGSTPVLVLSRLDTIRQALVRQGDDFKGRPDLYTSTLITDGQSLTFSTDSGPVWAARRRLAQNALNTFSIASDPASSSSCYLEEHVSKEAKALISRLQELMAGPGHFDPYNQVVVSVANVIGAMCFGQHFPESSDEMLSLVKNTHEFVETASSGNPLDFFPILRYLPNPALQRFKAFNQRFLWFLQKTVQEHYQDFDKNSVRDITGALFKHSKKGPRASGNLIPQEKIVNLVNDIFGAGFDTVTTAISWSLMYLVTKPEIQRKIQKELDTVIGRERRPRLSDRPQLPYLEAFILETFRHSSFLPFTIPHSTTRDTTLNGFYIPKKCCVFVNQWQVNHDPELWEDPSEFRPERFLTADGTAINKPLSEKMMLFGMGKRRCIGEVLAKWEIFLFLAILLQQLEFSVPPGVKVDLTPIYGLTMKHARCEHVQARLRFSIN

Row | SMILES | Activity (Mus musculus) [%] | TD50 at 1 h ([1]; Kunming) [mg/kg] | Activity ([1]; po, 1 h, DDE = dose-dependent effect) | Activity [2] [mV] | Kp [3] | IC50 (Cytochrome P450 1A2) [nM] | selectivity ratio [4] | Tmax [5] [min] | half-life [6] [min] | EC50 (Brain) [nM] | AUC(0-t) at 24 h [7] [ng·h/mL] | Activity [8] | Cmax [9] [ng/mL] | Ratio ED50 (Rattus norvegicus) | Tmax [10] [min] | inhibition at 0.5 h, up to 50 µM (CYP3A4) [%] | IC50 shift (CYP2D6) | selectivity ratio [11] | half-life [12] [min]
1 | CCOC(=O)Nc1ccc(NCc2ccc(F)cc2)cc1N [EZOGABINE] | 62.5 | 188 | Dde | – | – | – | – | – | – | – | – | – | – | – | – | – | – | – | –
2 | C#CCN(Cc1ccc(F)cc1)c1cc(C)c(NC(=O)OC)c(C)c1 | – | – | – | -35.6 | 1.9 | 2530 | 43.2 | 15 | 142 | 70 | 716 | 3.4 | 323 | 2 | 15 | < 25 | < 1.5 | 49.6 | 12.5
